Source: ChEMBL document CHEMBL1153444, “Discovery of dual inhibitors targeting both HIV-1 capsid and human cyclophilin A to inhibit the assembly and uncoating of the viral capsid” (Bioorg Med Chem, 2009)
Calls of active or inactive are those of the source. The rule behind the calls is not given here.

What was measured:
[1] = Cytotoxicity against human CEM cells; assay type: cell-based; conditions: CEM cells (CCRF-CEM), read-out: TC50 (the source's name)
[2] = test system: Simian immunodeficiency virus; assay: Antiviral activity against SIV in human CEM cells assessed as inhibition of virus-induced cytopathogenicity; assay type: functional, organism-based, CCRF-CEM; conditions: Simian immunodeficiency virus, CCRF-CEM; read-out: EC50
How it was run: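 SIV syncytium assay in CEM174 cells (2 × 10⁵ cells/ml) infected with 100 TCID₅₀ SIV per well alongside serial compound dilutions. Cultures were kept 5 days at 37 °C in humidified 5% CO₂, then giant-cell formation was scored microscopically. EC₅₀ is the concentration protecting cells from SIV cytopathogenicity by 50%.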

[3] = target: T1, Peptidyl-prolyl cis-trans isomerase A (Homo sapiens, UniProt P62937); assay: Binding affinity to human cyclophilin A by intrinsic tryptophan fluorescence titration assay
How it was run: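 CypA intrinsic tryptophan fluorescence titration in 20 mM Tris–HCl, 100 mM NaCl, pH 7.4, at 25 °C, with compounds from 10 mM DMSO stocks. Excitation was 280 nm and emission was read at 340 nm. Kd was obtained by fitting intensity against final compound concentration to F₀/F = 1 + Ka·C.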

[4] = target: Structural capsid protein (Human immunodeficiency virus 1) (UniProt Q76129); assay: Binding affinity to HIV1 capsid assessed as assembly rate per minute by ultraviolet spectrophotometry assay
How it was run: (§1)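 Turbidity was read at 350 nm every 10 s after a short equilibration delay. Assembly rate (mOD/min) was taken from the initial slope of absorbance versus time.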

[5] = Therapeutic index, TC50 for human CEM cells to EC50 for SIV; assay type: cell-based, CCRF-CEM
[6] = target: Protease (Human immunodeficiency virus 1) (UniProt Q9YQ12); assay: Inhibition of HIV1 protease
How it was run: (§2)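 HIV-1 protease was preincubated with inhibitor (DMSO) for 20 min at room temperature in 0.1 M MES, 0.2 M NaCl, 5 mM EDTA, pH 5.5. The reaction was started with substrate Lys-Ala-Arg-Val-Leu-Phe(NO₂)-Glu-Ala-Met, and hydrolysis was followed as the A280 decrease over 40 min. Inhibition ratio was taken from Ai/A₀, with and without inhibitor.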

[7] = target: Human immunodeficiency virus type 1 integrase (Human immunodeficiency virus 1) (UniProt Q7ZJM1); assay: Inhibition of HIV1 integrase at 20 uM; design: scale not given: the % may be the effect or the level left
How it was run: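 Recombinant HIV-1 integrase (E. coli) was preincubated with compound for 30 min. It was then incubated for 30 min at 37 °C on plate-immobilized donor duplex in Tris–HCl pH 7.8, 25 mM NaCl, 7.5 mM MgCl₂, 5 mM β-mercaptoethanol and BSA. Biotinylated target duplex was added for 1 h at 37 °C. Integration products were detected by pNPP phosphatase read-out at A405, and inhibition was taken as the decrease in final absorbance.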

[8] = target: Structural capsid protein (Human immunodeficiency virus 1) (UniProt Q76129); assay: Binding affinity to HIV1 capsid assessed as assembly rate per minute at 1:1 drug to protein ratio by ultraviolet spectrophotometry assay; how it was run: as §1
[9] = target: Structural capsid protein (Human immunodeficiency virus 1) (UniProt Q76129); assay: Binding affinity to HIV1 capsid assessed as assembly rate per minute at 2:1 drug to protein ratio by ultraviolet spectrophotometry assay; how it was run: as §1
[10] = target: T1, Peptidyl-prolyl cis-trans isomerase A; assay: Inhibition of human cyclophilin A at 6 degC
How it was run: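 PPIase assay at 6 °C in 50 mM HEPES, 100 mM NaCl, using Suc-AAPF-pNA substrate (3 mM stock in THF with 480 mM LiCl). A390 was recorded for 20 s after about a 6 s mixing delay. Cis–trans rate constants came from nonlinear least-squares fits to an integrated first-order equation, and IC₅₀ was calculated from these.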

[11] = target: Structural capsid protein (Human immunodeficiency virus 1) (UniProt Q76129); assay: Binding affinity to HIV1 capsid assessed as assembly rate per minute at 0.5:1 drug to protein ratio by ultraviolet spectrophotometry assay; how it was run: as §1
[12] = target: Protease (Human immunodeficiency virus 1) (UniProt Q9YQ12); assay: Inhibition of HIV1 protease assessed as decrease in UV absorbance; conditions: concentration not given here; how it was run: as §2
[13] = target: Protease (Human immunodeficiency virus 1) (UniProt Q9YQ12); assay: Inhibition of HIV1 protease assessed as decrease in UV absorbance at 10 uM; how it was run: as §2

Structural capsid protein (Human immunodeficiency virus 1), sequence (Q76129 as listed by the source): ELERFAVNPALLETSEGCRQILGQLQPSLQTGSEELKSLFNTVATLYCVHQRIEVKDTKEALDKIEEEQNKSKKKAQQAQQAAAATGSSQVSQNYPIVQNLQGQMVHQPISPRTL
Protease (Human immunodeficiency virus 1), sequence (Q9YQ12 as listed by the source): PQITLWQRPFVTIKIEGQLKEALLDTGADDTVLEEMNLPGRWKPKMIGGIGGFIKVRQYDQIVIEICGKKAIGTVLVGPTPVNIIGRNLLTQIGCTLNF
Human immunodeficiency virus type 1 integrase (Human immunodeficiency virus 1), sequence (Q7ZJM1 as listed by the source): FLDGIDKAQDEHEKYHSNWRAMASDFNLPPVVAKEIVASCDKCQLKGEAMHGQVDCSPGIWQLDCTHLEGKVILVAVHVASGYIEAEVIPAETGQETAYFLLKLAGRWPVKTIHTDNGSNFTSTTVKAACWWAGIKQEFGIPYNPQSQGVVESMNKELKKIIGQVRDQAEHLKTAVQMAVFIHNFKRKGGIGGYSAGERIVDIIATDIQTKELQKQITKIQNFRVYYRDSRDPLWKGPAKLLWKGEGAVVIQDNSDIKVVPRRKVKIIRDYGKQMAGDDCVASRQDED
T1 sequence (P62937 whole entry): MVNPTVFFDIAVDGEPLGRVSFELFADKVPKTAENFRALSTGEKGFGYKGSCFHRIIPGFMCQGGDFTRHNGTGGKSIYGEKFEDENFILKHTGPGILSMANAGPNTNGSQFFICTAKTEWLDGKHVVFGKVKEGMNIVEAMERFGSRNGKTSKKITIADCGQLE

| SMILES | CC50 [1] | EC50 [2] | Kd ([3]; read-out: Kd) | Activity (milli optical density/minute) [4] | selectivity ratio [5] | Activity [6] | Activity [7] | Activity (milli optical density/minute) [8] | Activity (milli optical density/minute) [9] | IC50 [10] | Activity (milli optical density/minute) [11] | inhibition [12] | Activity [4] | Kd [3] | inhibition [13] |
| --- | --- | --- | --- | --- | --- | --- | --- | --- | --- | --- | --- | --- | --- | --- | --- |
| COc1ccc(NS(=O)(=O)c2ccc(NC(=S)Nc3ccc(Cl)cc3)cc2)cc1 | 77.5 µM | 4.1 µM | 60.8 µM | 26.3 | 19 | – | – | – | – | – | – | – | – | – | – |
| O=C1OCc2ccc(NC(=S)Nc3ccc(F)cc3)cc21 | 83.7 µM | 15.8 µM | 227 µM | 55.7 | 5 | inactive | < 20% | – | – | – | – | – | – | – | – |
| O=C1OCc2ccc(NC(=S)Nc3cc(F)cc(F)c3)cc21 | 69.1 µM | 6.1 µM | 513 µM | 63.6 | 11 | inactive | < 20% | – | – | – | – | – | – | – | – |
| Cc1cccc(NC(=S)Nc2ccc3c(c2)C(=O)OC3)c1 | 16 µM | 11.6 µM | 141 µM | 64.6 | 1 | inactive | < 20% | – | – | – | – | – | – | – | – |
| COc1ccc(NC(=S)Nc2ccc(S(=O)(=O)Nc3cc(C)on3)cc2)cc1 | 41.9 µM | 1.5 µM | 101 µM | 40 | 27 | inactive | < 20% | – | – | – | – | – | – | – | – |
| Cc1cc(NS(=O)(=O)c2ccc(NC(=S)Nc3ccc(Cl)cc3)cc2)no1 | 37.8 µM | 4.1 µM | 107 µM | 29 | 9 | – | – | 42 | 19.4 | 0.69 µM | 52.2 | – | – | – | – |
| O=C1OCc2ccc(NC(=S)Nc3cc(Cl)c(Cl)cc3Cl)cc21 | 24.4 µM | 3 µM | 147 µM | 67.8 | 8 | inactive | < 20% | – | – | – | – | – | – | – | – |
| Cc1cc(NS(=O)(=O)c2ccc(NC(=S)Nc3cccc(Cl)c3)cc2)no1 | 91.9 µM | 1 µM | 79.6 µM | 15.8 | 92 | – | – | 38.4 | 11.4 | 0.33 µM | 43.2 | – | – | – | – |
| COc1ccc(NC(=S)Nc2ccc3ccccc3c2)cc1 | 16.1 µM | 2.3 µM | 124 µM | 66.7 | 7 | inactive | < 20% | – | – | – | – | – | – | – | – |
| Cc1cc(NS(=O)(=O)c2ccc(NC(=S)Nc3ccc(F)cc3)cc2)no1 | 75.4 µM | 6.9 µM | 110 µM | 73.8 | 11 | – | – | – | – | 0.35 µM | – | – | – | – | – |
| CCN(CC)c1nc(C)c([N+](=O)[O-])c(NCCNC(=S)Nc2ccc(C)c(Cl)c2)n1 | 44.2 µM | 6.3 µM | 73.3 µM | 91 | 7 | – | – | – | – | 0.74 µM | – | – | – | – | – |
| O=C1OCc2ccc(NC(=S)Nc3ccc(Cl)cc3)cc21 | 83.9 µM | 6.2 µM | 222 µM | 49.6 | 14 | inactive | < 20% | – | – | – | – | – | – | – | – |
| Cc1cc(NS(=O)(=O)c2ccc(NC(=S)Nc3ccc(C)c(Cl)c3)cc2)no1 | 74.4 µM | 0.6 µM | 55.8 µM | 36.4 | 127 | – | – | – | – | 0.65 µM | – | < 5% | – | – | – |
| Cc1cc(NS(=O)(=O)c2ccc(NC(=S)Nc3cccc(Br)c3)cc2)no1 | 58.7 µM | 0.9 µM | 88.6 µM | 31.2 | 66 | – | – | – | – | 0.45 µM | – | – | – | – | – |
| O=C1OCc2ccc(NC(=S)Nc3cccc(F)c3)cc21 | 60.2 µM | 6.3 µM | 140 µM | 78.6 | 10 | inactive | < 20% | – | – | – | – | – | – | – | – |
| Cc1cc(NS(=O)(=O)c2ccc(NC(=S)Nc3ccccc3C)cc2)no1 | 48.4 µM | 6.2 µM | 116 µM | 64.8 | 8 | – | – | – | – | 0.6 µM | – | – | – | – | – |

| SMILES | CC50 [1] | EC50 [2] | Kd ([3]; read-out: Kd) | Activity (milli optical density/minute) [4] | selectivity ratio [5] | Activity [6] | Activity [7] | Activity (milli optical density/minute) [8] | Activity (milli optical density/minute) [9] | IC50 [10] | Activity (milli optical density/minute) [11] | inhibition [12] | Activity [4] | Kd [3] | inhibition [13] |
| --- | --- | --- | --- | --- | --- | --- | --- | --- | --- | --- | --- | --- | --- | --- | --- |
| Cc1ccc(NC(=S)Nc2ccc(S(=O)(=O)Nc3nccs3)cc2)cc1 | 20.9 µM | 2.2 µM | 76.9 µM | 59 | 9 | – | – | – | – | 0.45 µM | – | – | – | – | – |
| Cc1ccc(NC(=S)Nc2ccc(S(=O)(=O)Nc3cc(C)on3)cc2)cc1 | 41.4 µM | 9.6 µM | 119 µM | 45.9 | 4 | – | – | – | – | – | – | – | – | – | – |
| CCN(CC)c1nc(C)cc(NCCNC(=S)Nc2cccc(Br)c2)n1 | 8.43 µM | 5.5 µM | 200 µM | – | 2 | – | – | – | – | – | – | – | inactive | – | – |
| O=C1OCc2ccc(NC(=S)Nc3cccc(Br)c3)cc21 | 30.8 µM | 4.6 µM | 125 µM | 69.6 | 7 | inactive | < 20% | – | – | – | – | – | – | – | – |
| Cc1cc(NS(=O)(=O)c2ccc(NC(=S)Nc3ccccc3)cc2)no1 | 49.7 µM | 7.5 µM | 88.1 µM | 39.2 | 7 | – | – | – | – | 0.58 µM | – | – | – | – | – |
| Cc1ccc(NC(=S)Nc2ccc(C)c([N+](=O)[O-])c2)cc1Cl | 38.8 µM | 3.1 µM | 88.9 µM | 60 | 12 | inactive | < 20% | – | – | 0.46 µM | – | – | – | – | – |
| CCN(CC)c1nc(C)c([N+](=O)[O-])c(NCCNC(=S)Nc2cccc(Br)c2)n1 | 26.2 µM | 7.4 µM | 79.3 µM | 88.1 | 4 | – | – | – | – | 0.81 µM | – | – | – | – | – |
| O=S(=O)(Nc1nccs1)c1ccc(NC(=S)Nc2ccc(Cl)cc2)cc1 | 19.1 µM | 5.7 µM | 51 µM | 52.5 | 3 | inactive | < 20% | – | – | 0.13 µM | – | – | – | – | – |
| Cc1ccccc1NC(=S)Nc1ccc2c(c1)C(=O)OC2 | 46.9 µM | 2.8 µM | – | 65.7 | 17 | inactive | < 20% | – | – | – | – | – | – | Not Active | – |
| COc1ccc(NC(=S)Nc2ccc3c(c2)C(=O)OC3)cc1 | 91.9 µM | 4.7 µM | 172 µM | 59.1 | 20 | inactive | < 20% | – | – | – | – | – | – | – | – |
| Cc1cc(NS(=O)(=O)c2ccc(NC(=S)Nc3cccc(F)c3)cc2)no1 | 88 µM | 11.6 µM | 128 µM | 76.2 | 8 | – | – | – | – | 0.38 µM | – | – | – | – | – |
| Cc1ccc(NC(=S)Nc2ccc(S(=O)(=O)Nc3nccs3)cc2)cc1Cl | 37 µM | 10.8 µM | 51.6 µM | 27.4 | 3 | – | – | – | – | 0.16 µM | – | – | – | – | – |
| Cc1ccc(NC(=S)Nc2ccc3c(c2)C(=O)OC3)cc1Cl | 18.7 µM | 4.6 µM | 96.6 µM | 19.6 | 4 | inactive | < 20% | – | – | 0.59 µM | – | – | – | – | – |
| O=C1OCc2ccc(NC(=S)Nc3cccc(Cl)c3)cc21 | 86 µM | 4.2 µM | 133 µM | 49.2 | 20 | inactive | < 20% | – | – | – | – | < 5% | – | – | – |
| CC(C)(C)NC(=O)[C@@H]1CN(Cc2cccnc2)CCN1C[C@@H](O)C[C@@H](Cc1ccccc1)C(=O)N[C@H]1c2ccccc2C[C@H]1O | – | – | – | – | – | – | – | – | – | – | – | – | – | – | > 90% |
